What was measured:
Assay type in all cases: functional
SF-268 = test: Cytotoxicity against human SF268 cells assessed as cell growth at 100 uM after 48 hrs by sulforhodamine B assay; settings: SF-268, 48 h, read-out: Activity
Procedure, shortened: (§1)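 Primary one-dose screen on a three-line panel (MCF7 breast, NCI-H460 lung, SF-268 CNS) at 10^-4 M. Cells were preincubated 24–48 h before a single addition of the agent, followed by 48 h incubation. Endpoint was SRB protein staining, reported as percent growth versus untreated controls.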

MCF7 [1] = test: Cytotoxicity against human MCF7 cells assessed as cell growth at 100 uM after 48 hrs by sulforhodamine B assay; settings: MCF7, 48 h, read-out: Activity; procedure, shortened: as §1
NCI-H460 = test: Cytotoxicity against human NCI-H460 cells assessed as cell growth at 100 uM after 48 hrs by sulforhodamine B assay; settings: NCI-H460, 48 h, read-out: Activity; procedure, shortened: as §1
NCI-H23 = test: Growth inhibition of human NCI-H23 cells after 48 hrs by sulforhodamine B assay; settings: NCI-H23, 48 h
Procedure, shortened: (§2)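 Five-concentration assay in about 60 human tumour lines, using 10-fold dilutions from 10^-4 to 10^-8 M with 48 h continuous exposure and an SRB protein endpoint. Percent growth at each level comes from time-zero, untreated-control and treated absorbances. GI50 is 50% lower net protein increase than control. Values beyond the tested range are given as greater or less than the extreme concentration.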

OVCAR-3 = test: Growth inhibition of human OVCAR-3 cells after 48 hrs by sulforhodamine B assay; settings: OVCAR-3, 48 h; procedure, shortened: as §2
HCT-116 = test: Growth inhibition of human HCT116 cells after 48 hrs by sulforhodamine B assay; settings: HCT-116, 48 h; procedure, shortened: as §2
MCF7 [2] = test: Growth inhibition of human MCF7 cells after 48 hrs by sulforhodamine B assay; settings: MCF7, 48 h; procedure, shortened: as §2
U-251 = test: Growth inhibition of human U251 cells after 48 hrs by sulforhodamine B assay; settings: U-251, 48 h; procedure, shortened: as §2
MDA-MB-231 = test: Growth inhibition of human MDA-MB-231 cells after 48 hrs by sulforhodamine B assay; settings: MDA-MB-231, 48 h; procedure, shortened: as §2
[3] = read-out: pLC50 (the source's name) (converted)

| SMILES | growth at 100 µM (SF-268) | growth at 100 µM (MCF7 [1]) | growth at 100 µM (NCI-H460) | other results |
| --- | --- | --- | --- | --- |
| O=C(CN1C(=O)S/C(=C/c2ccc(Cl)cc2)C1=O)Nc1cccc(C(F)(F)F)c1 | 110% | 100% | 99% | – |
| O=C(CC1SC(=O)NC1=O)Nc1nccs1 (stereo not given) | 114% | 115% | 116% | – |
| O=C(CN1C(=O)N/C(=C\c2ccc(F)cc2)C1=O)Nc1ccccc1C(F)(F)F | 100% | 87% | 119% | – |
| O=C(CC1NC(=O)NC1=O)Nc1ccc(Cl)cc1 (stereo not given) | 114% | 115% | 121% | – |
| O=C(/C=C1\SC(=O)N(CC(=O)Nc2cccc(C(F)(F)F)c2)C1=O)Nc1ccc(Cl)cc1 | 100% | 103% | 108% | – |
| O=C(CN1C(=O)CNC1=O)Nc1cccc(C(F)(F)F)c1 | 113% | 111% | 106% | – |
| O=C(CN1C(=O)S/C(=C\C=C\c2ccccc2)C1=O)Nc1ccc(Cl)cc1 | 98% | 92% | 108% | – |
| COc1ccc(/C=C2/NC(=O)N(CC(=O)Nc3cccc(C(F)(F)F)c3)C2=O)cc1 | 65% | 64% | 44% | GI50 (NCI-H23): 26.3 µM; LC50 (NCI-H23): > 100 µM; TGI (NCI-H23; read-out: pTGI (converted)): 89.1 µM; GI50 (OVCAR-3): 30.9 µM; CC50 (OVCAR-3; [3]): > 100 µM; TGI (OVCAR-3; read-out: pTGI (converted)): 95.5 µM; GI50 (HCT-116): 30.2 µM; LC50 (HCT-116): > 100 µM; TGI (HCT-116; read-out: pTGI (converted)): > 100 µM; GI50 (MCF7 [2]): 2.82 µM; CC50 (MCF7 [2]; [3]): > 100 µM; TGI (MCF7 [2]; read-out: pTGI): > 100 µM; GI50 (U-251): 25.7 µM; LC50 (U-251): > 100 µM; TGI (U-251; read-out: pTGI (converted)): 69.2 µM; GI50 (MDA-MB-231): 23.4 µM; LC50 (MDA-MB-231): > 100 µM; TGI (MDA-MB-231; read-out: pTGI (converted)): 58.9 µM |
| O=C(/C=C1\SC(=O)N(CC(=O)Nc2ccc(Cl)cc2)C1=O)Nc1ccc(Cl)cc1 | 116% | 111% | 107% | – |

— ChEMBL document CHEMBL1153575, “Synthesis and in vitro anticancer activity of 2,4-azolidinedione-acetic acids derivatives” (2009)
